Test results: ChEMBL document CHEMBL4118021, “Studies of TAK1-centered polypharmacology with novel covalent TAK1 inhibitors” (Bioorg Med Chem, 2017); call rule not given here

Tests used:
[1] = biological target: Serine/threonine-protein kinase PLK1 (Homo sapiens) (UniProt P53350); test: Inhibition of PLK1 in human SKCO1 cells at 1 uM after 4 hrs using biotin labeled CFEISDADTKEVFAGKIVPK probe by mass-spectrometric analysis relative to control; type: cell-based
Method in brief: (§1)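 Live SK-CO-1 cells exposed to compound at 1 μM or DMSO for 4 h (KiNativ). Lysates then labeled with lysine-reactive ATP/ADP-biotin probe, and probe-labeled kinase peptides quantified by mass spectrometry. Percent inhibition of probe-dependent recovery calculated relative to DMSO-treated cells.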

[2] = biological target: Serine/threonine-protein kinase SMG1 (Homo sapiens) (UniProt Q96Q15); test: Inhibition of SMG1 in human SKCO1 cells at 1 uM after 4 hrs using biotin labeled DTVTIHSVGGTITILPTKTKPK probe by mass-spectrometric analysis relative to control; type: cell-based; method in brief: as §1
Sequence of Serine/threonine-protein kinase SMG1 (Homo sapiens) (Q96Q15 whole entry): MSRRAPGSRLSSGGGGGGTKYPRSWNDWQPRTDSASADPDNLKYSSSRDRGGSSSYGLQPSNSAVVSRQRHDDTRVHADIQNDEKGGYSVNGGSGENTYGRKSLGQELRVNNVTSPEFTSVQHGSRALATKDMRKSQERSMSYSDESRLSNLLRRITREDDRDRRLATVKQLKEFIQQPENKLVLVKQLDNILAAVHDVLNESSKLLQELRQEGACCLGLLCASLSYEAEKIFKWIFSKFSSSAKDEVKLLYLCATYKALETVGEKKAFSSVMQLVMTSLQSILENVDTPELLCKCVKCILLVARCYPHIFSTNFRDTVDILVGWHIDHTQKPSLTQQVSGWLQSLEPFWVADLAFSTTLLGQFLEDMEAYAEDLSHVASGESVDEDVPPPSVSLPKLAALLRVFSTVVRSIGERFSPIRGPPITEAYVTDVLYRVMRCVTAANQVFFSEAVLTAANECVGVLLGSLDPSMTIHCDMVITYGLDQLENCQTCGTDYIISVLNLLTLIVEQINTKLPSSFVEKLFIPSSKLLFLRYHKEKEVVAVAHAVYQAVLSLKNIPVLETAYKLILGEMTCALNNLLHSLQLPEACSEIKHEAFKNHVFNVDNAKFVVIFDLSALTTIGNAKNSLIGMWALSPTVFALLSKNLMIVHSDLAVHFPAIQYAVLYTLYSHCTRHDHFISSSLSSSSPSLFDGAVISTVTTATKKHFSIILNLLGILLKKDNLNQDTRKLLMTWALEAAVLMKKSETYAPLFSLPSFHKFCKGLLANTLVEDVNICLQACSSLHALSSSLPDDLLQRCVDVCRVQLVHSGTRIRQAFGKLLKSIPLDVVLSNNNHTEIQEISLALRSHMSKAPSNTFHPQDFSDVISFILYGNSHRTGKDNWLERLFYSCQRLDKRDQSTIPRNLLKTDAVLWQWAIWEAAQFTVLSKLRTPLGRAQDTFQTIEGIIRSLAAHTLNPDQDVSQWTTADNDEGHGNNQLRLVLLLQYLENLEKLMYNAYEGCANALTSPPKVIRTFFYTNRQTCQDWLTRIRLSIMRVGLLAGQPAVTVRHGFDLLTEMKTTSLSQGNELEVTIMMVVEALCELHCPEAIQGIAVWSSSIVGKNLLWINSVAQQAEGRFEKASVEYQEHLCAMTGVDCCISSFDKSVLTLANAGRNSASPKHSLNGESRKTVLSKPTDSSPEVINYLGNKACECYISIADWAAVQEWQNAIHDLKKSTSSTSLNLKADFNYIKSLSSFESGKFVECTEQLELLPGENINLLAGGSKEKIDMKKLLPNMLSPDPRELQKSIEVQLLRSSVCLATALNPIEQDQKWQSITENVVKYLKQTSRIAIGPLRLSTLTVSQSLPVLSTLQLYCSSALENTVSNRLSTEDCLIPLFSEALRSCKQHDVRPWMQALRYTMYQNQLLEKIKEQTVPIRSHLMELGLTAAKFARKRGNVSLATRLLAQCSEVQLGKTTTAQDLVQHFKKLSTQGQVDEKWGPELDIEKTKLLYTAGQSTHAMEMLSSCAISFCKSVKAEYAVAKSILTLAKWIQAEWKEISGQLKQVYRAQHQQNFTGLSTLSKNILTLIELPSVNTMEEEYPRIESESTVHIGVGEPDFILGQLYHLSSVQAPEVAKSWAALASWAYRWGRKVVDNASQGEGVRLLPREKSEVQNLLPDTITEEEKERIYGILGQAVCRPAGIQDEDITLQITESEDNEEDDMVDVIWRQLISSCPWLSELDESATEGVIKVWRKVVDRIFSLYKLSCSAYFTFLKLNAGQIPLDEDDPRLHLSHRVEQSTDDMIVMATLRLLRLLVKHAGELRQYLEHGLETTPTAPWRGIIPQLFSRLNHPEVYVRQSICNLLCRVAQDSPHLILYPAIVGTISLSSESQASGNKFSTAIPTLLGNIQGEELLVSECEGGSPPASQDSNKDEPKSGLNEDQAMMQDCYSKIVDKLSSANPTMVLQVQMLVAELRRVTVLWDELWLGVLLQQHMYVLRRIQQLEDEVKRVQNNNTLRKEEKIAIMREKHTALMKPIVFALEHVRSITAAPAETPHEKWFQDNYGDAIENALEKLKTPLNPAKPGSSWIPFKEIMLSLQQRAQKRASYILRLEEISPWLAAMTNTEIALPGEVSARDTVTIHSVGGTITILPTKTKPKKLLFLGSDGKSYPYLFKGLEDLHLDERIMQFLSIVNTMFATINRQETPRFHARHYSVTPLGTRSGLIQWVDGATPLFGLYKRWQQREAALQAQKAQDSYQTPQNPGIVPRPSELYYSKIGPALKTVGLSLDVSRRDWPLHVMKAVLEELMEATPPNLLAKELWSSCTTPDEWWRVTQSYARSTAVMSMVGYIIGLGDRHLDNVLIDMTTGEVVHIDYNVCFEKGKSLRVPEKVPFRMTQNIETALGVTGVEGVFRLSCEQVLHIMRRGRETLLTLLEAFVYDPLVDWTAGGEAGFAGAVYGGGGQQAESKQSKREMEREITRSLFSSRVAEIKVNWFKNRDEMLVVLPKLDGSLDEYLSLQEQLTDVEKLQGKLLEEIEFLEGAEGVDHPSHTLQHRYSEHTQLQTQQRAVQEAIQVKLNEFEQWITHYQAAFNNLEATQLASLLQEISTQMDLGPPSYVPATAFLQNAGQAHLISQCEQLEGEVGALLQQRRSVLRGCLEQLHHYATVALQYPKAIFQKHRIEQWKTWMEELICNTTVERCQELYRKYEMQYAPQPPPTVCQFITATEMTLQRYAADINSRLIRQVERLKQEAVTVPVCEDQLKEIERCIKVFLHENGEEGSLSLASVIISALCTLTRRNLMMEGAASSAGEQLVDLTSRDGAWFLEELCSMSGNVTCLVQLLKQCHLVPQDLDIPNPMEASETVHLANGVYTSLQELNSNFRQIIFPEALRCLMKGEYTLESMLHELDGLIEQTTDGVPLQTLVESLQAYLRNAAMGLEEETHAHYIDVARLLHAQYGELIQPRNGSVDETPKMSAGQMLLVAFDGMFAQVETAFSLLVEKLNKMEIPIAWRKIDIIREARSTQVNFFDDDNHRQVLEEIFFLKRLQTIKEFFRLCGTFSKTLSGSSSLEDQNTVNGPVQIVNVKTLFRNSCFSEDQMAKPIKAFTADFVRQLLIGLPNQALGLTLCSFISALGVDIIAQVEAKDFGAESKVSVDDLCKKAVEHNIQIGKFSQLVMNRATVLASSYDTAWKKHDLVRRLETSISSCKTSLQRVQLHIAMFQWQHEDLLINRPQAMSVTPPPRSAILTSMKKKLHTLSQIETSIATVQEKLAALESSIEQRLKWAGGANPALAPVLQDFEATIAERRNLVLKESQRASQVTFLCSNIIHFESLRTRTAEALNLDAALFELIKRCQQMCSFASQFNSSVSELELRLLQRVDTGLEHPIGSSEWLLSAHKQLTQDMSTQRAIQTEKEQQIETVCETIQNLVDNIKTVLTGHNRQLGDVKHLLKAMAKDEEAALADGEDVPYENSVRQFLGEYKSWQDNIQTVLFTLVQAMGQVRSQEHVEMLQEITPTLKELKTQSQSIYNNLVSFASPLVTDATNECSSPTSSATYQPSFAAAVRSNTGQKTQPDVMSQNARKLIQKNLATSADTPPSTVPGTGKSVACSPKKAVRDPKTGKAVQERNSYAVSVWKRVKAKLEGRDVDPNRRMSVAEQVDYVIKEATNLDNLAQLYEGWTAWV

[3] = biological target: Cyclin-dependent kinase 2 (Homo sapiens) (UniProt P24941); test: Inhibition of CDK2 in human SKCO1 cells at 1 uM after 4 hrs using biotin labeled DLKPQNLLINTEGAIK probe by mass-spectrometric analysis relative to control; type: cell-based
[4] = biological target: Cyclin-dependent kinase 15 (Homo sapiens) (UniProt Q96Q40); test: Inhibition of PFTAIRE2 in human SKCO1 cells at 1 uM after 4 hrs using biotin labeled DLKPQNLLISHLGELK probe by mass-spectrometric analysis relative to control; type: cell-based; method in brief: as §1
[5] = Increase in secretion of basic-FGF in TNFalpha activated RA patient-derived synovial fibroblasts at 0.6 to 3 uM preincubated for 3 hrs followed by TNFalpha stimulation measured after 18 hrs by sandwich immunoassay; settings: human
Method in brief: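 Primary RA patient synovial fibroblasts (donor RA2159) were seeded at 1000 cells/well, grown about 24 h, then starved overnight and again about 4 h in basal medium with 0.1% BSA. Cells were pre-incubated 3 h with inhibitor (0.6 or 3 μM) or DMSO, then stimulated 18 h with 10 ng/mL TNFα. Paired wells were pooled, in biological duplicate. Pooled supernatants were diluted 1:3 and read on Luminex bead sandwich immunoassays, with mock-medium background and spiked-ligand controls.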

[6] = biological target: T1, Serine/threonine-protein kinase LATS2 (Homo sapiens) (UniProt Q9NRM7); test: Inhibition of LATS2 in human SKCO1 cells at 1 uM after 4 hrs using biotin labeled DIKPDNILIDLDGHIK probe by mass-spectrometric analysis relative to control; type: cell-based
T1 sequence (whole entry): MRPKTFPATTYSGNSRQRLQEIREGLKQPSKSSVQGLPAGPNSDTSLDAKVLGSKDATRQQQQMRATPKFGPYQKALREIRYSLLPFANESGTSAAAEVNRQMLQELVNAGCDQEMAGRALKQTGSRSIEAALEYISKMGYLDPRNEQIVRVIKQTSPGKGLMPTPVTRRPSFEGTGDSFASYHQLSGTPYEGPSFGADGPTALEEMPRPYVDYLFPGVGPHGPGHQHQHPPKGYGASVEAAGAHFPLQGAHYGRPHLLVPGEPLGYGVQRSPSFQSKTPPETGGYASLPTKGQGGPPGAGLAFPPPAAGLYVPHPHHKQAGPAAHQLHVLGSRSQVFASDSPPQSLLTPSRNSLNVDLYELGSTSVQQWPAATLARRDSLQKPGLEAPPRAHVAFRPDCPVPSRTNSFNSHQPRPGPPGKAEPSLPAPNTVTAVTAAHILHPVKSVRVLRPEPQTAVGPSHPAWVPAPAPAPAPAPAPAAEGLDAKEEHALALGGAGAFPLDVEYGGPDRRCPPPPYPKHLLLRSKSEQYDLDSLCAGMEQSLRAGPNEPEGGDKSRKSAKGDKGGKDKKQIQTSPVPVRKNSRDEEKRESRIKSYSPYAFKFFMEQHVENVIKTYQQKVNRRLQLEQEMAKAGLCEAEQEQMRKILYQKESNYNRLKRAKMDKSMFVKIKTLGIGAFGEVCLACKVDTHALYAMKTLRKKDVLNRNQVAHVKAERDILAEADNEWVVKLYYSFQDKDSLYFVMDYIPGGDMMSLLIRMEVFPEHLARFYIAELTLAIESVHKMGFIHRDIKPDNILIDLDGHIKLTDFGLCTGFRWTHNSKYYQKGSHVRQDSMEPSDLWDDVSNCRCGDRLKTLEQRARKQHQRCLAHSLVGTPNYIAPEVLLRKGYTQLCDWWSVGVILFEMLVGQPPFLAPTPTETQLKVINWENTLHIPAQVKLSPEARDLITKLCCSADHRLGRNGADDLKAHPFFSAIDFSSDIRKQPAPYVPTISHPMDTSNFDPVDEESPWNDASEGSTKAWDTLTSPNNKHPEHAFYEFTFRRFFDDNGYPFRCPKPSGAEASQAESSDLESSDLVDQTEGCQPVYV

[7] = biological target: Tyrosine-protein kinase Lyn (Homo sapiens) (UniProt P07948); test: Inhibition of LYN in human SKCO1 cells at 1 uM after 4 hrs using biotin labeled VAVKTLKPGTMSVQAFLEEANLMK probe by mass-spectrometric analysis relative to control; type: cell-based
Sequence of Tyrosine-protein kinase Lyn (Homo sapiens) (P07948 2-512 limits assumed): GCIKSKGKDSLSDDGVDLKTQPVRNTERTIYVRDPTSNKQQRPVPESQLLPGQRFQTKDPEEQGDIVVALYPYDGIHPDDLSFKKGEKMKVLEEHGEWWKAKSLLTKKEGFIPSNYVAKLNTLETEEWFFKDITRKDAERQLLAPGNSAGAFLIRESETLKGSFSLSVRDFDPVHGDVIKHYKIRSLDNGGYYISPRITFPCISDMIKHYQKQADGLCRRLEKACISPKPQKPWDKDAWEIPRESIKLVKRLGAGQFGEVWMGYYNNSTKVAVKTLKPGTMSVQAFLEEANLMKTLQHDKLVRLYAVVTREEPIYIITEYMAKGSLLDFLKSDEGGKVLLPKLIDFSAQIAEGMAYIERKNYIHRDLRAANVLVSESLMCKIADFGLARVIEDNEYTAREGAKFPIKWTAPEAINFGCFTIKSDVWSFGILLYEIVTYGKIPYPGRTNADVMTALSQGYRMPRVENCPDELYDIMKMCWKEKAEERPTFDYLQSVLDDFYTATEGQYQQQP

[8] = biological target: Ribosomal protein S6 kinase alpha-1 (Homo sapiens) (UniProt Q15418); test: Inhibition of RSK1 domain1 in human SKCO1 cells at 1 uM after 4 hrs using biotin labeled DLKPENILLDEEGHIK probe by mass-spectrometric analysis relative to control; type: cell-based; settings: pooled result: one value given for 3 cell lines, strains, targets or settings; method in brief: as §1

Sequence of Serine/threonine-protein kinase PLK1 (Homo sapiens) (P53350 whole entry): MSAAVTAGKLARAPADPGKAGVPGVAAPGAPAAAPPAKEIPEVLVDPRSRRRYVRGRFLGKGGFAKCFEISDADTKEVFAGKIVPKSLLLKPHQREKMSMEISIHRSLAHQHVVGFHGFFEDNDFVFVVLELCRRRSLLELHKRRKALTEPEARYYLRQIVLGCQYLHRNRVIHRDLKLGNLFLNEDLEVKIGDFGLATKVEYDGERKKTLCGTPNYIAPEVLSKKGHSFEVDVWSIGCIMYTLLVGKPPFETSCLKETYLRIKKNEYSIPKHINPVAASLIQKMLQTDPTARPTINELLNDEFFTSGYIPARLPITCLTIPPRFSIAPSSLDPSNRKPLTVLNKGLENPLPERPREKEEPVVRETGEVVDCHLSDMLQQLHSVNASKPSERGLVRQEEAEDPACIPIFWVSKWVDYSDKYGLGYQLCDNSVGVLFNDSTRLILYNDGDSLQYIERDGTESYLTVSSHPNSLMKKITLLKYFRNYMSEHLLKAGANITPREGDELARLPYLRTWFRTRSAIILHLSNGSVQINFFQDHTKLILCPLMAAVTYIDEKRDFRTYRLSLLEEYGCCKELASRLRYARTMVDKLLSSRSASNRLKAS

Compound | inhibition [1] | inhibition [2] | inhibition [3] | inhibition [4] | Activity [5] | inhibition [6] | inhibition [7] | inhibition [8]
COc1cc(O)c2c(c1)/C=C/C[C@H](O)[C@H](O)C(=O)/C=C\C[C@H](C)OC2=O | 61.5% | -8.2% | 30% | 31.8% | Toxic | -0.3% | -5.1% | 65.4%
C=CC(=O)Nc1ccccc1Nc1nc(Nc2ccc(N3CCN(C)CC3)cc2)ncc1Cl | 54.6% | 0.8% | 18.7% | 41.5% | Toxic | 40.7% | 16.5% | 42.5%
C=CC(=O)Nc1ccccc1Oc1nc(Nc2cnn(CCOC)c2)ncc1Cl | 59.9% | 16.4% | 33.1% | 22.8% | Non-Toxic | 6.7% | 2.8% | 13%
